Published values gathered from unrelated publications.
Lines come from different studies, so protocols differ. Converted amounts (≈) assume the structure as drawn.

COc1ccc(N=Nc2c(N)nn3c(-c4ccco4)cc(-c4ccc(OCc5ccccc5)cc4)nc23)cc1 — MBC (Enterobacter cloacae; microbial killing; ATCC23355): 62.5 µg/mL (≈ 121 µM)
Cc1ccc2[nH]nc(-c3nnc(Nc4ccc(Br)cc4)s3)c2c1 — MIC (Serratia marcescens; microbial growth; ATCC8100): 257 µg/mL (≈ 664 µM)
Cc1ccc(N=Nc2c(N)nn3c(-c4ccc(C)cc4)cc(-c4ccc(OCc5ccccc5)cc4)nc23)cc1 — MBC (Enterobacter cloacae; microbial killing; ATCC23355): 62.5 µg/mL (≈ 119 µM)
Cc1n[nH]c2ccc3nc(-c4ccc(C(=O)NCCN(C)C)cc4)c4c(c3c12)CCCCC4 — GI50 (22Rv1; cell growth or viability; 72 h): 7.15 µM
O=C(Nc1ccc(-c2cn(Cc3ccc(Cl)cc3)nn2)cc1)Nc1ccccc1Br — viability (NCI-H1299; cell growth or viability, CCK-8; 50 µM, 72 h): 109%
COc1ccc(N=Nc2c(N)nn3c(-c4ccc(C)cc4)cc(-c4ccc(OCc5ccccc5)cc4)nc23)cc1 — MBC (Enterobacter cloacae; microbial killing; ATCC23355): 125 µg/mL (≈ 231 µM)
COc1ccc(NC(=O)Nc2ccc(-c3cn(Cc4ccc(Br)cc4)nn3)cc2)cc1 — viability (NCI-H1299; cell growth or viability, CCK-8; 50 µM, 72 h): 106%
O=C(NCc1cn(Cc2ccc(Br)cc2)nn1)Nc1ccc(Cl)cc1 — viability (NCI-H1299; cell growth or viability, CCK-8; 50 µM, 72 h): 91.5%
CN(C)CCNC(=O)c1ccc(-c2nc3ccc4[nH]ncc4c3c3c2CCCCC3)cc1 — GI50 (22Rv1; cell growth or viability; 72 h): 4.12 µM
COc1ccc(NC(=O)NCc2cn(Cc3ccc(Br)cc3)nn2)cc1 — viability (NCI-H1299; cell growth or viability, CCK-8; 50 µM, 72 h): 91.9%
Cc1ccc2[nH]nc(-c3nnc(Nc4ccc(C(F)(F)F)cc4)s3)c2c1 — MIC (Serratia marcescens; microbial growth; ATCC8100): 62.8 µg/mL (≈ 167 µM)
O=C(Nc1ccc(Cl)cc1)Nc1ccc(-c2cn(Cc3ccc(Cl)cc3)nn2)cc1 — viability (NCI-H1299; cell growth or viability, CCK-8; 50 µM, 72 h): 88.1%
COc1ccc(NC(=O)Nc2ccc(-c3cn(Cc4ccc(Cl)cc4)nn3)cc2)cc1 — viability (NCI-H1299; cell growth or viability, CCK-8; 50 µM, 72 h): 97.9%
O=C(Nc1ccc(Cl)cc1)Nc1ccc(-c2cn(Cc3ccc(Br)cc3)nn2)cc1 — viability (NCI-H1299; cell growth or viability, CCK-8; 50 µM, 72 h): 89.9%
O=C(Nc1ccc(Cl)cc1)Nc1cccc(-c2cn(Cc3cccc(Br)c3)nn2)c1 — viability (NCI-H1299; cell growth or viability, CCK-8; 50 µM, 72 h): 94.7%
Cc1ccc(-c2cc(-c3ccc(OCc4ccccc4)cc3)nc3c(N=Nc4ccc(F)cc4)c(N)nn23)cc1 — MBC (Enterobacter cloacae; microbial killing; ATCC23355): 125 µg/mL (≈ 236 µM)
COc1ccc(NC(=O)Nc2ccc(-c3cn(Cc4cccc(Cl)c4)nn3)cc2)cc1 — viability (NCI-H1299; cell growth or viability, CCK-8; 50 µM, 72 h): 93.7%
CC[C@H]1OC(=O)[C@H](C)[C@@H](O[C@H]2C[C@@](C)(OC)[C@@H](O)[C@H](C)O2)[C@H](C)[C@@H](O[C@@H]2O[C@H](C)C[C@H](N(C)C)[C@H]2O)[C@](C)(O)C[C@@H](C)CN(C)[C@H](C)[C@@H](O)[C@]1(C)O — MIC (Serratia marcescens; microbial growth; ATCC8100): < 98 µg/mL
